Screens from PubChem.
Only some compounds are listed: those with a hit (about 2.4% of all), similar ones and a draw of the others.
Rpn11 inh: Rpn11 (PSMD14) deubiquitinase inhibitors, primary screen, biochemical, fluorescence polarization, uHTS | 26S proteasome non-ATPase regulatory subunit 14 (Homo sapiens), O00487 | inhibition, % at 20 µM | human 26S proteasome, Ub4-pepOG fluorescence polarization; 20S core pre-blocked with epoxomicin | 0.59% of 360,000 active;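 active means inhibition at 20 µM, scaled to each plate's controls, above about 33%, limit read from the data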
TbMetRS inhib: T. brucei MetRS inhibitors, primary screen, biochemical, luminescence; methionyl-tRNA synthetase (Trypanosoma brucei brucei); purified T. brucei MetRS, ATP depletion, Kinase-Glo luminescence; inhibition, % at 11.9 µM; 0.4% of 360,000 active;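 active means inhibition above a per-plate cutoff of the control wells' mean inhibition plus 3 SD, cut at about 5.5% in these data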
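Material: parasite MetRS enzyme / Replication: singlicate, one well per compound / Signal: luminescence of leftover ATP / Schedule: 2 h aminoacylation at 25 °C after 15 min preincubation / Medium: HEPES-MgCl2-KCl buffer plus DTT, spermine, BSA, pyrophosphatase / Doses: 11.9 µM single point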
PREPL inhibitor: PREPL enzyme inhibitors, primary screen, biochemical, fluorescence polarization | Prolyl endopeptidase-like (Homo sapiens), Q4J6C6 | recombinant PREPL, fluorescence polarization activity-based probe | inhibition, % at 5.96 µM | 0.68% of 320,000 active | AID 2751, 2010; in the data active means inhibition above about 43%
Target sequence (Q4J6C6 whole entry, looked up): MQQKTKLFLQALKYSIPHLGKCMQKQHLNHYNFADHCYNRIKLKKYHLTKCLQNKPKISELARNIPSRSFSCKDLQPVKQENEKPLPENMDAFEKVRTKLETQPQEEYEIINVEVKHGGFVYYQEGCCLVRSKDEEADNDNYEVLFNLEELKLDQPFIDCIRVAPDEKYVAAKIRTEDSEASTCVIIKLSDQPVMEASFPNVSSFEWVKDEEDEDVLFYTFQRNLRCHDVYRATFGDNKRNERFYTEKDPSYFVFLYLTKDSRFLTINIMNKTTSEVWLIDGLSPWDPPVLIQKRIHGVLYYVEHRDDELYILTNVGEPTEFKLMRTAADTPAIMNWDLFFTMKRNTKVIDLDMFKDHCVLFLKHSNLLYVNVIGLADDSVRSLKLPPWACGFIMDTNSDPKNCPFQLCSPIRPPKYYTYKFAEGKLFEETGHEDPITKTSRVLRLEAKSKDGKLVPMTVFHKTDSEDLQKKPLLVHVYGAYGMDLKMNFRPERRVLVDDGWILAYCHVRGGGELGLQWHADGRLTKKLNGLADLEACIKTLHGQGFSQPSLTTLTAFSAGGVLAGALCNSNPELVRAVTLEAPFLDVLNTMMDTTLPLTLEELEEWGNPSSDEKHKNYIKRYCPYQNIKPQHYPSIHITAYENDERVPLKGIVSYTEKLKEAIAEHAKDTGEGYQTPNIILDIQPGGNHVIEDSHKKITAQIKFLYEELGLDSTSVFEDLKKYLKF
HNF4A DNA FP: change in binding of human HNF4A to DNA, primary screen, biochemical, fluorescence polarization, FITC-DNA; Hepatocyte nuclear factor 4-alpha (Homo sapiens), P41235; 1 h; activity change, % at 10 µM; 0.3% of 360,000 active; AID 1224865, 2016; in the data active means activity change above about 30%, passing the limit was not always enough
Neddyl block: inhibitors of cullin neddylation, primary screen, biochemical, TR-FRET, uHTS, NAE and Ubc12; NEDD8-conjugating enzyme Ubc12 (Homo sapiens) + NEDD8-activating enzyme E1 regulatory …; inhibition, % at 25 µM; 0.58% of 360,000 active; AID 651699, 2012; in the data active means inhibition above about 36%
CSN inh: inhibitors of CSN-mediated cullin deneddylation, primary screen, biochemical, fluorescence polarization, uHTS. COP9 signalosome complex subunit 5 (Homo sapiens), Q92905. inhibition, % at 12.5 µM. Purified CSN, SCF-Nedd8-OG deneddylation. 0.38% of 360,000 active;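 active means pattern-corrected inhibition above about 35%, with an unprinted fluorescence ratio check between 0.5 and 1.5, limit read from the data, passing the limit was not always enough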
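Detection – fluorescence polarization · System – HEK293T-derived human Csn5 enzyme · Controls – substrate-only high control, full reaction low control · Timing – 90 min, room temperature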
Numbers stand for hits; 0 = inactive; - = no result shown.

SMILES	Rpn11 inh	TbMetRS inhib	PREPL inhibitor	HNF4A DNA FP	Neddyl block	CSN inh
CN(CCCNC(=O)c1cc2c(=O)[nH]c3ccccc3c2n1C)Cc1ccccc1	0	0	0	0	0	0
Cc1cccc(C)c1Nc1c(-c2ccccn2)nc2ccccn12	0	0	0	0	41	0
Oc1[nH]c(=S)sc1/C=C1\C(c2ccccc2)=Nc2ccccc21	-	0	0	95.3	0	0
CC1CCCN(c2c([N+](=O)[O-])cc(C(=O)O)cc2[N+](=O)[O-])C1 (centres undefined)	0	0	0	0	0	0
COCCNc1cc(N)c([N+](=O)[O-])cc1[N+](=O)[O-]	0	0	0	45	0	0
C(=C\c1cccc2ccccc12)/c1nnc(-c2cccs2)o1	0	0	0	0	47	0
O=C(Cc1ccccc1)N/N=C/c1ccc(OC(=O)/C=C\c2ccco2)cc1	0	0	0	0	0	0
O=c1c2ccccc2nc(SCc2cc(F)cc3c2OCOC3)n1Cc1ccco1	0	0	0	0	0	0
CCNc1ccc(Br)cc(C(=O)/C=C/c2ccc(Cl)cc2)c1=O	0	0	0	0	0	0
COc1ccc2oc(=O)c(-c3nnc(N)s3)cc2c1	0	0	0	0	0	0
Cc1ccc(S(=O)(=O)c2c(N)n(CCCO)c3nc4ccccc4nc23)cc1	0	0	0	0	-	41
CC(C)C[C@H]1CN(CCCC[C@@H]2CNC(=O)C(=O)N2CC2CCCCC2)C(=O)C(=O)N1CCC1CCCCC1	-	0	-	0	0	0
CN(CCc1ccccc1)C(C(=O)c1ccc2c(c1)OCO2)c1nnnn1-c1ccccc1NC(=O)OC(C)(C)C (centres undefined)	-	0	-	0	0	0
Cn1nnnc1Sc1ncnc2scc(-c3ccc(F)cc3)c12	49	0	0	0	0	0
CCn1cc(C(=O)O)c(=O)c2cc(F)c(N3CCN(C)CC3)cc21	0	0	0	-	0	0
Cc1cccc(NC(=O)COc2coc(CN3CCN(c4ccccc4)CC3)cc2=O)c1	0	0	0	0	0	0
O=C(CSc1nnc(CNC(=O)c2ccccc2F)o1)NCc1ccco1	0	0	0	0	0	40
Cc1cc(C)cc(NC(=O)Cn2nnc(C(=O)NCCc3ccccc3)c2N)c1	0	0	0	0	0	37
COc1cccc(-c2cc3nc(C)c(C)c(N4CCN(C(=O)c5ccoc5)CC4)n3n2)c1	0	0	-	0	-	0
O=C(Nc1ccc2c(c1)OCCO2)C(c1ccnc2ccccc12)N1CCN(C/C=C/c2ccccc2)CC1 (centres undefined)	0	0	-	0	0	0
Nc1nn(-c2cccc(F)n2)cc1-c1ccccc1	0	0	-	39	0	0
CN1CCN(NC(=O)c2cn(-c3ccccc3)nc2-c2cccc(Br)c2)CC1	0	0	0	46	0	0
CCN(C(=O)COc1ccc(N(C)S(=O)(=O)c2ccc(NC(C)=O)cc2)cc1)C1CCCCC1	0	0	0	0	0	0
CCOC(=O)c1c(NC(=O)CSc2nnc(C)s2)sc2c1CCN(C)C2	-	0	0	73	0	43
CCN1c2ccccc2NC2C1C(C(C)=O)C(=O)N2c1ccc(Cl)cc1 (centres undefined)	-	0	0	45	0	0
SMILES	Rpn11 inh	TbMetRS inhib	PREPL inhibitor	HNF4A DNA FP	Neddyl block	CSN inh
COc1ccc(N/C=C\C(=O)c2ccc(Br)cc2)cc1OC	-	0	0	0	0	53
CC1OC23CCCCC2C(C#N)(C(=N)O3)C1(C#N)C#N (centres undefined)	0	0	0	0	0	0
CCCN1C(=O)/C(=C/c2ccc(N3CCOCC3)cc2)NC1=S	-	0	0	90	0	0
CCCCNC(=O)CCC(=O)Nc1ccc2nc(N3CCN(C)CC3)cc(C)c2c1	0	0	0	0	0	0
O=C(N/N=C/c1ccc(OC(=O)c2cccc(F)c2)cc1)c1cccnc1	0	0	0	0	0	41
Cc1ccccc1C(=O)N1CCN(c2ccc(N3CCOCC3)nn2)CC1	0	0	0	0	60.4	0
N#C/C(=C/C1=C(N2CCOCC2)C(=C/c2ccccc2)/CC1)C(=O)Nc1ccccc1F	-	0	-	0	0	58
CC1(C)CC(=O)C=C(Nc2ccc(Cl)c(Br)c2)C1	0	0	0	0	0	0
CN1C(=O)/C(=C/c2cn(CC(=O)N3CCCCC3)c3ccccc23)c2ccccc21	-	-	45	-	-	-
c1ccc(CSC2=NNC(c3ccccn3)S2)cc1 (centres undefined)	0	0	0	0	38	0
CC1=C(C(=O)OCC(C)C)C(c2cc3c(cc2Br)OCO3)NC(=O)N1C (centres undefined)	0	0	0	0	0	0
COc1ccc(OC)c(/C=C/C(=O)N(C)CC(=O)Nc2ccc(N3CCOCC3)cc2)c1	0	0	0	0	59.9	0
CCOC(=O)C1=C(C)N=c2s/c(=C\c3ccc(OC(C)=O)cc3)c(=O)n2C1/C=C/c1ccccc1 (centres undefined)	0	0	0	36	0	0
Cc1cccc(C)c1N1C(=O)c2ccccc2NC(=O)C1C(=O)NCCc1ccccc1F (centres undefined)	-	0	-	0	0	0
COc1cccc(C(=O)N2CCN(c3ccc(N4CCOCC4)nn3)CC2)c1	0	0	0	0	61.2	0
O=C(N/N=C/c1ccccn1)c1ccc(Cl)c(Cl)c1	0	0	0	0	0	0
O=C(C1CC1)N1CCC(C(O)(c2ccccc2)c2ccccc2)CC1	0	0	0	0	0	0
COc1ccc(OCC(=O)Nc2cccc(-c3nc4ccccc4o3)c2)cc1	0	0	0	0	0	0
CC1(C(=O)NCc2ccccc2Br)CCN1Cc1csc2ccccc12 (centres undefined)	0	0	-	0	0	0
Cc1cc(C[n+]2ccccc2)c2nsnc2c1	0	0	0	0	45	0
CC(C)C[C@H]1CN([C@@H](Cc2ccc(O)cc2)CN2CCC[C@@H]2CN2C(=O)C(=O)NC[C@@H]2Cc2ccccc2)C(=O)C(=O)N1CC1CCCCC1	0	0	-	0	0	0
Cc1[nH]c2ccccc2c1/C=N\NC(=O)CNc1ccc2c(c1)OCO2	0	0	0	0	0	0
CC(C)COc1ccc(C(=O)Nc2cc(S(=O)(=O)N3CCOCC3)ccc2N2CCCC2)cc1	0	0	0	0	0	0
COc1ccccc1CCn1cnc(C)c1CC(C)C	-	0	-	0	0	62
